Out of some 2,500 compounds screened, about 1,200 (48%) were called active.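 How the source made its calls: active means mean activation above the low control average plus 3 SD, as set in the primary screen (cut at about 12% in these data); inactive means the rest.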 So high a share suggests a set chosen from earlier hits. The list shows a part of the results.
These compounds were tested against Troponin I, cardiac muscle (Homo sapiens) + Troponin T, cardiac muscle (Homo sapiens) + Troponin C, slow skeletal and cardiac muscles (Homo sapiens) (UniProt P19429+P45379+P63316) (assay: cardiac RTF calcium sensitivity activators, confirmation, biochemical, IANBD-TnC fluorescence, triplicate (AID 504383;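 further: 0% = DMSO at 0.472 mM calcium and 100% = DMSO at 2.9 mM calcium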)). Conditions: IANBD-labeled cardiac RTF, Ca2+ sensitivity fluorescence; at 7.2 µM; stronger effect = higher value; scaled from EC20 to saturating calcium; tested at EC20 calcium, 0.472 mM.
How it was run: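 Assay system: labelled regulated thin filaments / Timing: 15 min at 25 °C / Detection: fluorescence intensity of labelled filaments / Measure: fluorescence gain scaled between EC20 and EC100 calcium controls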

SMILES	activation
COc1ccc(/C=C/c2nc3sc4c(c3c(=O)o2)CCC4)cc1	292% (active)
CCC(=O)N1CCC2(CC1)Oc1ccc(Cl)cc1C(=O)C21CC(c2cccnc2)=NO1 (stereo not drawn)	19.6% (active)
COCc1cc(C)n(CC(=O)Nc2ccccc2C(=O)OC)c(=O)c1C#N	23.2% (active)
Cc1c(O)c(=O)c2ccccc2n1C	16.4% (active)
O=c1oc2ccccc2cc1-c1nc(-c2cccs2)cs1	7.53% (inactive)
CN(C)CCNC(=O)c1c(CSc2ccc(Cl)cc2)noc1C(=O)NCc1ccccc1	13.1% (active)
COc1ccc(CNC(=O)C(C#N)c2nc3ccccc3nc2N2CCCC2)cc1 (stereo not drawn)	2.74% (inactive)
O=C(NC1CCCCC1)c1cccc2c1C(=O)c1ccc(N3CCCC3)cc1S2(=O)=O	87.8% (active)
CCOc1cccc(NC(=O)/C(C#N)=C\c2cn(CC(=O)O)c3ccccc23)c1	7.03% (inactive)
CC(C)Oc1ccc(/C(O)=C2/C(=O)C(=O)N(CCN3CCNCC3)C2c2cccc([N+](=O)[O-])c2)cc1 (stereo not drawn)	6.36% (inactive)
O=C(NCc1ccco1)/C(=C\c1ccco1)NC(=O)c1ccc(Br)o1	72.9% (active)
O=c1[nH]c2ccccc2nc1/C=C(\O)c1cccs1	11.4% (inactive)
O=C(C1=NN(c2ccccc2)C2C(=O)N(c3ccc(Cl)cc3)C(=O)C12)c1ccccc1 (stereo not drawn)	2.79% (inactive)
Nc1ccc2c3c(cccc13)-c1ccccc1-2	10% (inactive)
CCC(=O)Nc1ccc2c(c1)nc(CCN1CCN(C)CC1)n2C	56% (active)
CCOC(=O)C1CCCN(C(=O)C2c3ccccc3Oc3ccccc32)C1 (stereo not drawn)	-3.14% (inactive)
CC(=O)N1CCc2c(sc(NC(=O)C3CCCN3S(=O)(=O)c3cccs3)c2C(N)=O)C1 (stereo not drawn)	39.1% (active)
Cc1ccc(Cn2c(O)c(N=NC(=S)Nc3ccccc3F)c3cc(S(=O)(=O)N4CCOCC4)ccc32)cc1	17.5% (active)
O=C(NCc1ccco1)C1CCC(N2C(=O)C3C4CCC(C4)C3C2=O)CC1 (stereo not drawn)	6.57% (inactive)
CCOc1ccccc1-c1c2cc(O)c(=O)cc-2oc2cc(O)c(O)cc12	8.3% (inactive)
O=C(CCN1C(=O)/C(=C/c2ccccc2)SC1=S)NNC(=O)c1cccnc1	6.78% (inactive)
COc1cc2c(cc1OC)-c1cc3ccc4c(c3c[n+]1CC2)OCO4	15.6% (active)
Cc1cc(=O)oc2c3c(cc(OCC(=O)NCc4ccccn4)c12)OC(C)(C)CC3	2.15% (inactive)
COc1cc(/C=C/C=C2/CC/C(=C/C=C/c3ccc(O)c(OC)c3)C2=O)ccc1O	19.4% (active)
O=C(/C=C/c1cn(CC(O)CN2CCCCC2)c2ccccc12)c1cccs1 (stereo not drawn)	55.5% (active)

SMILES	activation
CCOc1ccc(-n2c(SCC(=O)Nc3ccc(OC)cc3OC)nc3c(c2=O)SCC3)cc1	13.3% (active)
Cc1ccccc1-c1noc(-c2cccs2)n1	24.3% (active)
CC(=O)Nc1ccc(Nc2cc(N(C)C)c3nonc3c2[N+](=O)[O-])cc1	99.2% (active)
COc1cc(/C=C2\N=C3CCCCCN3C2=O)ccc1O	4.57% (inactive)
Cn1cc(Cl)c(-c2nc3ccccc3[nH]2)n1	20.4% (active)
CC(C)(CN1CCc2ccccc2C1)NS(=O)(=O)c1ccc(Cl)cc1	2.24% (inactive)
COc1ccc(Cl)cc1NC(=O)CN(C)C(=O)c1ccc(N2CCCCCC2)c([N+](=O)[O-])c1	59.6% (active)
CN(C)c1ccc(/C=C(/C(=O)c2ccc(Cl)cc2Cl)n2cncn2)cc1	4.11% (inactive)
COc1cc2c3nnc(-c4ccc(F)cc4)c-3cn(Cc3ccc(C)cc3)c2cc1OC	3.15% (inactive)
CC1(c2ccc(OC(F)F)cc2)NC(=O)N(CC(=O)Nc2ccc(F)cc2)C1=O (stereo not drawn)	1.92% (inactive)
N#CC1(C#N)C(c2ccccc2)OC23CCCCC2C1(C#N)C(=N)O3 (stereo not drawn)	-2.46% (inactive)
C=CCn1c(=O)[nH]c2nc3cc(N=CN(C)C)c(C)cc3nc2c1=O	69.7% (active)
O=C(COc1ccc(Cl)cc1[N+](=O)[O-])N1CCCCC1	48.7% (active)
O=C1CC(c2ccccc2)=NN1c1ccc([N+](=O)[O-])cc1	10.7% (inactive)
CC1=N/C(=C/c2ccc([N+](=O)[O-])cc2)C(=O)N1c1ccc(Cl)cc1Cl	6.42% (inactive)
CN1c2ccc(C=O)c3c(C=O)ccc(c23)N(C)C1(C)C	1.58% (inactive)
O=C(Nc1nc2c(s1)CN(Cc1ccccc1)CC2)c1cccc(S(=O)(=O)N2CCc3ccccc32)c1	5.41% (inactive)
COc1ccc(NC(C)=O)cc1NC(=O)C1CCCN1C(=O)c1cccs1 (stereo not drawn)	6.06% (inactive)
CC(C)(C)C1(O)CC(C(F)(F)F)=NN1C(=O)CCCc1ccccc1 (stereo not drawn)	3.64% (inactive)
O=C(Oc1ccc2c(c1)O/C(=C\c1ccncc1)C2=O)c1ccccc1	104% (active)
O=C(c1ccccc1Nc1ccc(SC(F)F)cc1)N1CCCCC1	5.45% (inactive)
O=C(O)C1CCC(CNCc2ccccc2Cl)CC1 (stereo not drawn)	10.5% (inactive)
CCN(CC)c1ccc2cc(C=O)c(=O)oc2c1	17% (active)
Cc1cc(C)c(C(N)=O)c(Nc2ccc(F)cc2)n1	1.65% (inactive)
COc1ccc(NC(=O)CSc2nncc3ccccc23)cc1	1.45% (inactive)

SMILES	activation
COc1ccc(CN=C2NC(=O)CC(C(=O)Nc3ccc(F)cc3)S2)cc1 (stereo not drawn)	10.2% (inactive)
N#Cc1ccc(CSc2nnc(-c3cnccn3)o2)cc1	221% (active)
COc1ccc(N2CCN(C(=O)Cn3nnc(-c4ccccc4N)n3)CC2)cc1	46.5% (active)
O=C(NCc1ccc(F)cc1)c1cccc2c1C(=O)c1ccc(N3CCC(Cc4ccccc4)CC3)cc1S2(=O)=O	4.35% (inactive)
O=C1NC(=S)S/C1=C/c1ccc(N2CCOCC2)o1	18.5% (active)
CC(=O)N(C)c1ccc(C(O)(C(F)(F)F)C(F)(F)F)cc1	30.4% (active)
CCOC(=O)C1CCCN(C2=NC(=O)/C(=C/c3ccc(O)c(OC)c3)S2)C1 (stereo not drawn)	-0.88% (inactive)
CCCOc1ccc(N)cc1N	10.4% (inactive)
O=C1NC2=C(C(=O)CCC2)C(c2ccccc2Cl)N1 (stereo not drawn)	10.3% (inactive)
Cc1cc(/C=C2\SC(=S)N(C)C2=O)c(C)n1-c1ccccc1O	33% (active)
Cc1ccccc1-n1c(SCc2c(C)noc2C)nnc1-c1cccnc1	13.8% (active)
CCCc1cc(=O)oc2c3c(cc(OCC(=O)N[C@@H](CSC)C(=O)O)c12)OC(C)(C)CC3	42% (active)
CN(C)c1ccc(/C=C/c2ccc3ccccc3n2)cc1	14.9% (active)
CC1=Nc2ccccc2/C1=C/c1nc(-c2ccc(C)s2)oc1O	7.81% (inactive)
O=C(Nc1cccc(Cl)c1)c1cc(S(=O)(=O)NCCc2ccc(Cl)cc2)ccc1F	13.9% (active)
CC(C)CNC(=S)NC(=O)c1ccccc1Cl	106% (active)
COc1cc(/C=C(\C#N)C(=O)c2c[nH]c3ccccc23)cc(OC)c1O	5.75% (inactive)
COc1ccc2c(Cl)c(C(=O)N/N=C3\CCCC(=O)C3)sc2c1	47.6% (active)
CCOCCCNS(=O)(=O)c1ccc(NC(=O)c2ccc(OC)c([N+](=O)[O-])c2)cc1	9.02% (inactive)
C/C(=N/NC(=O)Nc1ccccc1)c1ccc(C)cc1	9.45% (inactive)
CC[n+]1c(/C=C/N(C)c2ccccc2)oc2ccccc21	0.87% (inactive)
Cc1oc2c(cc(NS(=O)(=O)c3ccc(C(C)C)cc3)c3ccccc32)c1C(=O)O	9.7% (inactive)
Cc1cccc(NC2=Nc3ccccc3N3C2=Nc2c(c(C)nn2-c2ccccc2)C3c2ccc(O)c(O)c2)c1 (stereo not drawn)	362% (active)
Cc1c(O)ccc(/C(Cc2ccc3ccccc3n2)=N\N)c1O	9.3% (inactive)
Nc1ccc2c(c1)C/C(=C/c1ccco1)C2=O	22% (active)

SMILES	activation
CN1CCc2c(sc(/N=C/c3ccco3)c2C(N)=O)C1	10.3% (inactive)
O=S(=O)([N-]c1nc2ccccc2nc1-[n+]1ccc(-c2ccncc2)cc1)c1ccccc1	4.89% (inactive)
C[C@@H](NC(=O)c1ncn(C)c1C(=O)N[C@H](C)c1ccccc1)c1ccccc1	2.64% (inactive)
COc1ccccc1-c1sc2ccccc2c1-c1ccc(Br)nc1	-1.06% (inactive)
CN(C)c1ccc(/C=C/c2nc3ccccc3c(=O)n2CCO)cc1	398% (active)
O=C(NN=Cc1c(O)ccc2ccccc12)c1ccncc1	9.86% (inactive)
COc1ccc(-n2nc3c(N4CCC(C(=O)N5CCC(C)CC5)CC4)nnc(C)c3c2C)cc1	2.83% (inactive)
C=COc1ccc(N2C(=O)c3ccccc3OC2C)cc1 (stereo not drawn)	32.1% (active)
O=C(CS(=O)(=O)c1cn(Cc2ccc(F)cc2)c2ccccc12)N1CCOCC1	1.62% (inactive)
CNC(=S)N1N=C(c2ccc(Br)cc2)CC1c1ccc(N(C)C)cc1 (stereo not drawn)	31% (active)
CCN(CC)S(=O)(=O)c1ccc2[nH]cc(C(=O)NCCN3CCCCCC3)c(=O)c2c1	34.4% (active)
Cn1cccc1Cc1nnc(SCC(=O)Nc2ccc(F)cc2F)n1-c1ccc(F)cc1	7.53% (inactive)
O=C(Nn1cnnc1)c1cc([N+](=O)[O-])cc([N+](=O)[O-])c1	11.3% (inactive)
Cc1cccc(Nc2c([N+](=O)[O-])c(=O)oc3ccccc23)c1	23.2% (active)
O=C(OCCN1C(=O)c2cccc3c(N4CCOCC4)ccc(c23)C1=O)c1ccccc1Cl	13.6% (active)
COC(=O)CCC(=O)OC1(C)C(=O)C=C2C=C(C3CC3)N(c3cccc(C#N)c3)C=C2C1=O (stereo not drawn)	0.81% (inactive)
CCC(Oc1cc(Cl)ccc1Cl)C(=O)NNC(=O)CCC(=O)O (stereo not drawn)	12.2% (active)
CCCCOC(=O)Nc1nnc(C(C)C)s1	617% (active)
C#CCSc1nc2[nH]ncc2c(=O)[nH]1	5.4% (inactive)
CC1=C(C(=O)N(C)C)C(c2ccc(C)s2)NC(=S)N1 (stereo not drawn)	0.74% (inactive)
O=C(Cn1c(=O)c(=O)n(Cc2ccccc2)c2ccc(Cl)cc21)Nc1ccc(F)cc1F	1.32% (inactive)
Oc1c(N=NC(=S)Nc2ccccc2F)c2ccccc2n1Cc1ccc(F)cc1	3.17% (inactive)
Cc1[nH]c(C)c(S(=O)(=O)N2c3ccccc3CC2C)c1C(=O)N1CCCCC1 (stereo not drawn)	137% (active)

From PubChem BioAssay AID504383 (The Scripps Research Institute Molecular Screening Center, 2011)
